Test results published in article PMC7049346 (Haematologica, 2019).

Experiments:
[1] = molecular target: PDE6AB (Homo sapiens, UniProt P16499+P35913); test: PDE enzyme inhibition, radiometric assay; format: biochemical
Summary of the method: (§1)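 Recombinant human PDE enzymes (33 in the panel) were incubated in vitro with increasing concentrations of the test compound. Enzyme activity was measured radiometrically and IC50 values derived.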

[2] = molecular target: PDE8A1 (Homo sapiens, UniProt O60658); test: PDE enzyme inhibition, radiometric assay; format: biochemical
Summary of the method: as §1

[3] = molecular target: PDE4B1 (Homo sapiens, UniProt Q07343); test: PDE enzyme inhibition, radiometric assay; format: biochemical
Summary of the method: as §1

[4] = molecular target: PDE4D3 (Homo sapiens, UniProt Q08499); test: PDE enzyme inhibition, radiometric assay; format: biochemical
Summary of the method: as §1

[5] = test system: erythroid cells from CD34+ progenitors of SCD patients; test: HbF induction in SCD patient-derived erythroblasts; format: cell-based, human; details: 10 μM IMR-687, five days, n=9, P<0.01
Summary of the method: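 CD34⁺ progenitors came from the blood or bone marrow of nine SCD donors. Cells grew seven days with 15% BIT 9500, 2 mM L-glutamine, IL-3 (10 ng/mL), IL-6 and SCF (100 ng/mL). CD36⁺ cells were then isolated and grown five days with SCF, IL-3 and EPO (2 UI/mL) plus DMSO, 30 μM hydroxyurea or 10 μM test compound. HbF⁺ cells (%) and HbF MFI were read by PE-anti-HbF FACS, gated LiveDead⁻/GPA⁺/Band3⁺.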

[6] = test system: K562 cells; test: cGMP induction in K562 cells; format: cell-based, human; details: 6 h
Summary of the method: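 Actively growing K562 cells were treated for 6 h with increasing concentrations of the test compound or hydroxyurea. cGMP was measured by non-radioactive enzyme immunoassay using the acetylation protocol, and protein by BCA assay. Data are means±Standard Errors.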

Chain of PDE8A1 (O60658 whole entry): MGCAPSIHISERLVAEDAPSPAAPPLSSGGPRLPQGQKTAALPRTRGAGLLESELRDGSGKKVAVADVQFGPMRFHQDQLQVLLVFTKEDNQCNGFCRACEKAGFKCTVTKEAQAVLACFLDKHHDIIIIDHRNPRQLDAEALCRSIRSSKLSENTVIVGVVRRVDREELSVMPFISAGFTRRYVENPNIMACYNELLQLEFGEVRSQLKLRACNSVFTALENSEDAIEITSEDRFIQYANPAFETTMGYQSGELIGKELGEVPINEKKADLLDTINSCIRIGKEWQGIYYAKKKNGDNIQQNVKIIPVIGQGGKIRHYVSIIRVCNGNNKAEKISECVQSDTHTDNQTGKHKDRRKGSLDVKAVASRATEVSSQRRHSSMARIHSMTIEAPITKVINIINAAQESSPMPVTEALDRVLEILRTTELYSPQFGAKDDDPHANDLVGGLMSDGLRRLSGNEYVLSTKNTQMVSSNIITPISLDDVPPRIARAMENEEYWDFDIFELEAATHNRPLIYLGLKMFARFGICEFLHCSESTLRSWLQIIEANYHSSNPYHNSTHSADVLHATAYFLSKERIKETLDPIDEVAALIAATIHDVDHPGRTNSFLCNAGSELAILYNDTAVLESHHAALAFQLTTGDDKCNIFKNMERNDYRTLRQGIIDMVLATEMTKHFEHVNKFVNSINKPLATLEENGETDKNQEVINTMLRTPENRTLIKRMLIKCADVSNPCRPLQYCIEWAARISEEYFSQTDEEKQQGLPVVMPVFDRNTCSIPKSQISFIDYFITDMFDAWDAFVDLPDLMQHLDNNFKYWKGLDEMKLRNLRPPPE
Chain of PDE4D3 (Q08499 1-673 isoform Q08499-2): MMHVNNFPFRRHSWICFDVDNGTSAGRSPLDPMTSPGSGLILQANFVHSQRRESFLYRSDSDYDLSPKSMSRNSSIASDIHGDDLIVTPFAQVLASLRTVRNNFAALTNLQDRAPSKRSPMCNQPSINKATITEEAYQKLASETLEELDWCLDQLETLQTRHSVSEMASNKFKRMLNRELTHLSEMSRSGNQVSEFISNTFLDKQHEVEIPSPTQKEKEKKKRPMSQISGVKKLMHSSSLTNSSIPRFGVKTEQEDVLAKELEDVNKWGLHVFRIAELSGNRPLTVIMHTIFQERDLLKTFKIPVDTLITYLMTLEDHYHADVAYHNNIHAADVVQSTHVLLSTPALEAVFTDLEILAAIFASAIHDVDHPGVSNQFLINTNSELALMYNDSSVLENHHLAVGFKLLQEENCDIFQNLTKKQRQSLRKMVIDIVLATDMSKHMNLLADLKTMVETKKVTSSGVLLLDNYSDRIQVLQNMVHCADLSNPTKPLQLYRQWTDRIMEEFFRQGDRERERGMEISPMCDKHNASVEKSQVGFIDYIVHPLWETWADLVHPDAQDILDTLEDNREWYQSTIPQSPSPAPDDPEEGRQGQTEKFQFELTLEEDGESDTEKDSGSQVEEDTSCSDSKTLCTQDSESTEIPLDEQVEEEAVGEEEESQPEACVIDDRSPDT
Chain of PDE4B1 (Q07343 whole entry): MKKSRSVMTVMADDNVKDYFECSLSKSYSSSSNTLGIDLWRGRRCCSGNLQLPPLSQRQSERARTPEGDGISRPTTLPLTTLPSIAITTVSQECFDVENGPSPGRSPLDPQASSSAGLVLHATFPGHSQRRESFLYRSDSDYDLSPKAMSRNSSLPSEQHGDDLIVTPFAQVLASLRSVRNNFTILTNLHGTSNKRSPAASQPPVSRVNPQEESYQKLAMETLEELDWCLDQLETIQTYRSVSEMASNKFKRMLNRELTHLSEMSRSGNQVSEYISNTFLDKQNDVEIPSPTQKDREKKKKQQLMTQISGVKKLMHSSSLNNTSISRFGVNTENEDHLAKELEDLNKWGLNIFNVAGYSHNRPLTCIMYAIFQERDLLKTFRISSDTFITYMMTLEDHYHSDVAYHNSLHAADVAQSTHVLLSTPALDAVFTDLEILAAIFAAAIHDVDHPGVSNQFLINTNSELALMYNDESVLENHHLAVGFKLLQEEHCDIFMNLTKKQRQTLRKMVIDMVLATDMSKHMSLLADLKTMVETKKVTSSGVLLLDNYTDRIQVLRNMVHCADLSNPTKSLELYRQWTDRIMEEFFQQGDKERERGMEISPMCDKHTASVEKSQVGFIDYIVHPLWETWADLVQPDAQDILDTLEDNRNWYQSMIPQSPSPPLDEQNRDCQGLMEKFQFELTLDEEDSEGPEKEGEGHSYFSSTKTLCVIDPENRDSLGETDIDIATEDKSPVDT
Chain of PDE6AB (P16499 whole entry): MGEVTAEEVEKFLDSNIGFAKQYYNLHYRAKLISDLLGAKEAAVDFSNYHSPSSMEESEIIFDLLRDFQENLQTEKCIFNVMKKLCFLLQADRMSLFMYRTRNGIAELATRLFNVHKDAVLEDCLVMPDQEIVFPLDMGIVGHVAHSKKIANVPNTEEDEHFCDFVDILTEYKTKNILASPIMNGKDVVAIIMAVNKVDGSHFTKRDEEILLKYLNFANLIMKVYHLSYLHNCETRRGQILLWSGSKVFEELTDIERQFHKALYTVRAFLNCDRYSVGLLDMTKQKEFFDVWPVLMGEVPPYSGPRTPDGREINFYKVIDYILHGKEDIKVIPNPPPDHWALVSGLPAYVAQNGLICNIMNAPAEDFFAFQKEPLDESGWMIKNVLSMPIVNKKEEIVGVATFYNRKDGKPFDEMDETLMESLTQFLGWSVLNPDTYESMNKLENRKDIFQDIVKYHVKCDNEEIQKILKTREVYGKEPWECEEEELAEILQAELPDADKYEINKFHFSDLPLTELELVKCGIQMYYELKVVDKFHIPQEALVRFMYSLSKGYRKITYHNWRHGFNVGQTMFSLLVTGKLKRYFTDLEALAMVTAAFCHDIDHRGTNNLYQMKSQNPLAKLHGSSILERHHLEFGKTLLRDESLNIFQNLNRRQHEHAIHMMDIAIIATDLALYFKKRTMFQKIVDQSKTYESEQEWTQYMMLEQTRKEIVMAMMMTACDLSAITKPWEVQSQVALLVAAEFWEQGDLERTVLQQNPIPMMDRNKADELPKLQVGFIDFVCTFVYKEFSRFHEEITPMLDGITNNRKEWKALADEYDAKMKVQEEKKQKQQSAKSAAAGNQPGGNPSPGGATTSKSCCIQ
Chain of PDE6AB (P35913 whole entry): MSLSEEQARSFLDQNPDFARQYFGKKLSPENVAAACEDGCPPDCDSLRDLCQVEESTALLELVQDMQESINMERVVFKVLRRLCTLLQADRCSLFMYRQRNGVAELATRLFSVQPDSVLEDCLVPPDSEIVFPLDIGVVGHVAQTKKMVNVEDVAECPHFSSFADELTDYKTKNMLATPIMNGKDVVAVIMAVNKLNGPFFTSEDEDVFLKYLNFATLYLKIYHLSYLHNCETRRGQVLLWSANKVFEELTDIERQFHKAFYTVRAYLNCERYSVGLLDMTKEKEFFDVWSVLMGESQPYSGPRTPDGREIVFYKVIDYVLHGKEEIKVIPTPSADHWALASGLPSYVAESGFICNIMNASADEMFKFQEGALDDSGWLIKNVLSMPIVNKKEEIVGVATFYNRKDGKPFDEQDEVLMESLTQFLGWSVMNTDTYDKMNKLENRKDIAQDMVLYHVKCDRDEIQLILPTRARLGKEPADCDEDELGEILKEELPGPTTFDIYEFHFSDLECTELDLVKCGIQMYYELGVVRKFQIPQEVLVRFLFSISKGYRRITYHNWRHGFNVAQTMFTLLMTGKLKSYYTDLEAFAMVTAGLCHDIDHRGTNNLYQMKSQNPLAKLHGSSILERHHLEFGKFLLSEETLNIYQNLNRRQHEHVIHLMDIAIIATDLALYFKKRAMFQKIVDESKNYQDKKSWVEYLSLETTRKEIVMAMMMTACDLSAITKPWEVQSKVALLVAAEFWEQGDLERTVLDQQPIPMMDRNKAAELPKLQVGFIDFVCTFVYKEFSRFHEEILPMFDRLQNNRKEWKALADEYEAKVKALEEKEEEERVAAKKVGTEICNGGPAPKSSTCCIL

- IC50 [1]: > 100 µM
- IC50 [2]: > 100 µM
- IC50 [3]: > 100 µM
- IC50 [4]: > 100 µM
Compound: C[C@@H]1CN(Cc2ncccn2)C[C@H]1c1cn2c(C3CCOCC3)ncc2c(=O)[nH]1 [IMR-687]
- percentage of F-cells (HbF positive) ([5]; DMSO control 13.3%): 21.9%
- intensity of HbF staining (MFI) ([5]; control 6073±1217): 7813±1374
- cGMP induction [6]: induced cGMP in a dosedependent manner
